Measured values pooled from the literature.
Each line is one published result; the experiments were not run side by side.
Target: Dual specificity protein kinase CLK3 (CLK3, Homo sapiens, UniProt P49761)

SMILES	assay	conditions	measurement	result
Cc1nn(C)cc1-c1nc2c(N3CCN(Cc4ccc(Cl)cc4)CC3)c(Cl)cnc2[nH]1	binding, competition with immobilised ligand	1 µM	remaining binding	88%
CCn1cnc2c(Nc3cccc(Cl)c3)nc(N[C@H]3CCCC[C@H]3N)nc21	enzyme activity, inhibitor	0.5 µM	remaining activity	99.8%
C#Cc1n[nH]c2c(-c3cn([C@@H](C)c4ccccn4)c(=O)[nH]c3=O)cc(F)cc12	enzyme activity, inhibitor	0.1 µM	inhibition	0.7%
COc1ncccc1-c1cnn2ccc(N3CCN(C(=O)OC(C)C)CC3)nc12	binding, competition with immobilised ligand	1 µM	remaining binding	78%
Cn1cc(-c2cccc(N3CCc4c(sc5c4CC(C)(C)C5)C3=O)c2CO)cc(Nc2ccncn2)c1=O	enzyme activity, inhibitor	1 µM	inhibition	4%
Cn1cncc1[C@@](O)(COc1ccc(C#N)cc1-c1ccc(OC(F)(F)F)cc1)c1ccc(C#N)cc1	cell-free assay, competition with immobilised ligand	1 µM	remaining binding	100%
COc1cc(Nc2ncc(F)c(Nc3ccc4c(n3)NC(=O)C(C)(C)O4)n2)cc(OC)c1OC	binding, competition with immobilised ligand	10 µM	inhibition	78%
N#CC1(c2ccccn2)CCN(Cc2cc(C(=O)O)c(=O)n3ccccc23)CC1	cell-free assay, competition with immobilised ligand	1 µM	remaining binding	100%
CC(C)(C)c1cc(C=C(C#N)C#N)cc(Br)c1O	enzyme activity, inhibitor	0.5 µM	remaining activity	122%
Cn1cc(-c2cc(F)cc(N3CCn4c(cc5c4CCCC5)C3=O)c2CO)cc(Nc2ccc(N3CCN(C4COC4)CC3)cn2)c1=O	enzyme activity, inhibitor	0.1 µM	inhibition	11%
Nc1ncc(-c2nc(N3CCOCC3)nc(N3CCOCC3)n2)c(C(F)F)n1	binding, competition with immobilised ligand	10 µM	remaining binding	90%
